Test results taken from ChEMBL document CHEMBL1275589, “Molecular epidemiology, sequence types, and plasmid analyses of KPC-producing Klebsiella pneumoniae strains in Israel” (2010).
In brackets after ≈: the same amount, converted by molar mass.

Tests used:
Klebsiella pneumoniae [1] = assay: Antimicrobial activity against carbapenem-resistant KPC-2 producing Klebsiella pneumoniae 526 transformant by agar dilution method; assay type: functional
Klebsiella pneumoniae [2] = assay: Antimicrobial activity against carbapenem-resistant KPC-2 producing Klebsiella pneumoniae 588 transformant by agar dilution method; assay type: functional
Klebsiella pneumoniae [3] = assay: Antimicrobial activity against carbapenem-resistant KPC-2 producing Klebsiella pneumoniae 475 transformant by agar dilution method; assay type: functional
Klebsiella pneumoniae [4] = assay: Antimicrobial activity against carbapenem-resistant KPC-2 producing Klebsiella pneumoniae 469 ST 277 expressing beta-lactamase SHV-27, CTX-M-15 and OXA-4 by agar dilution method; assay type: functional
Klebsiella pneumoniae [5] = assay: Antimicrobial activity against KPC-3 producing Klebsiella pneumoniae 549 transformant by agar dilution method; assay type: functional
Klebsiella pneumoniae [6] = assay: Antimicrobial activity against carbapenem-resistant KPC-2 producing Klebsiella pneumoniae 475 ST 277 expressing beta-lactamase SHV-27, CTX-M-15 and OXA-4 by agar dilution method; assay type: functional
Klebsiella pneumoniae [7] = assay: Antimicrobial activity against carbapenem-resistant KPC-2 producing Klebsiella pneumoniae 588 ST 340 expressing beta-lactamase TEM-1 and SHV-11 by agar dilution method; assay type: functional
Klebsiella pneumoniae [8] = assay: Antimicrobial activity against KPC-3 producing Klebsiella pneumoniae 549 ST 327 expressing beta-lactamase TEM-1 and CTX-M-2 by agar dilution method; assay type: functional
Klebsiella pneumoniae [9] = assay: Antimicrobial activity against carbapenem-resistant KPC-2 producing Klebsiella pneumoniae 365 ST 376 expressing beta-lactamase SHV-1, CTX-M-15 and OXA-4 by agar dilution method
Klebsiella pneumoniae [10] = assay: Antimicrobial activity against KPC-3 producing Klebsiella pneumoniae 557 ST 258 expressing beta-lactamase TEM-1 by agar dilution method
Klebsiella pneumoniae [11] = assay: Antimicrobial activity against KPC-3 producing Klebsiella pneumoniae 557 transformant by agar dilution method; assay type: functional
Klebsiella pneumoniae [12] = assay: Antimicrobial activity against carbapenem-resistant KPC-2 producing Klebsiella pneumoniae 523 ST 340 expressing beta-lactamase TEM-1, SHV-11 and OXA-2 by agar dilution method; assay type: functional
Klebsiella pneumoniae [13] = assay: Antimicrobial activity against carbapenem-resistant KPC-2 producing Klebsiella pneumoniae 525 ST 376 expressing beta-lactamase SHV-1 by agar dilution method; assay type: functional
Klebsiella pneumoniae [14] = assay: Antimicrobial activity against carbapenem-resistant KPC-2 producing Klebsiella pneumoniae 531 ST 376 expressing beta-lactamase SHV-1 by agar dilution method; assay type: functional
Klebsiella pneumoniae [15] = assay: Antimicrobial activity against carbapenem-resistant KPC-2 producing Klebsiella pneumoniae 469 transformant by agar dilution method; assay type: functional
Klebsiella pneumoniae [16] = assay: Antimicrobial activity against carbapenem-resistant KPC-2 producing Klebsiella pneumoniae 523 transformant by agar dilution method; assay type: functional
Klebsiella pneumoniae [17] = assay: Antimicrobial activity against carbapenem-resistant KPC-2 producing Klebsiella pneumoniae 526 ST 376 expressing beta-lactamase SHV-1 by agar dilution method; assay type: functional
Escherichia coli = assay: Antimicrobial activity against Escherichia coli Genehogs by agar dilution method; assay type: functional
Method in brief: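 Carbapenem MICs by agar dilution, interpreted per CLSI. FDA Enterobacteriaceae breakpoints applied: susceptible ≤2 μg/ml, intermediate 4 μg/ml, resistant ≥8 μg/ml. Transformants were made in recipient E. coli GeneHogs with purified plasmid DNA.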

Klebsiella pneumoniae [18] = assay: Antimicrobial activity against carbapenem-resistant KPC-2 producing Klebsiella pneumoniae 525 transformant by agar dilution method; assay type: functional
Klebsiella pneumoniae [19] = assay: Antimicrobial activity against carbapenem-resistant KPC-2 producing Klebsiella pneumoniae 531 transformant by agar dilution method; assay type: functional
Klebsiella pneumoniae [20] = assay: Antimicrobial activity against carbapenem-resistant KPC-2 producing Klebsiella pneumoniae 365 transformant by agar dilution method; assay type: functional

| Compound | MIC (Klebsiella pneumoniae [1]) | MIC (Klebsiella pneumoniae [2]) | MIC (Klebsiella pneumoniae [3]) | MIC (Klebsiella pneumoniae [4]) | MIC (Klebsiella pneumoniae [5]) | MIC (Klebsiella pneumoniae [6]) | MIC (Klebsiella pneumoniae [7]) | MIC (Klebsiella pneumoniae [8]) | MIC (Klebsiella pneumoniae [9]) | MIC (Klebsiella pneumoniae [10]) | MIC (Klebsiella pneumoniae [11]) | MIC (Klebsiella pneumoniae [12]) | MIC (Klebsiella pneumoniae [13]) | MIC (Klebsiella pneumoniae [14]) | MIC (Klebsiella pneumoniae [15]) | MIC (Klebsiella pneumoniae [16]) | MIC (Klebsiella pneumoniae [17]) | MIC (Escherichia coli) | MIC (Klebsiella pneumoniae [18]) | MIC (Klebsiella pneumoniae [19]) | also measured |
| --- | --- | --- | --- | --- | --- | --- | --- | --- | --- | --- | --- | --- | --- | --- | --- | --- | --- | --- | --- | --- | --- |
| CO/N=C(\C(=O)N[C@@H]1C(=O)N2C(C(=O)O)=C(CSc3nc(=O)c(O)nn3C)CS[C@H]12)c1csc(N)n1 [CEFTRIAXONE] | 32 µg/mL (≈ 57.7 µM) | 32 µg/mL (≈ 57.7 µM) | 32 µg/mL (≈ 57.7 µM) | > 64 µg/mL | 32 µg/mL (≈ 57.7 µM) | 16 µg/mL (≈ 28.9 µM) | > 64 µg/mL | > 64 µg/mL | > 64 µg/mL | > 64 µg/mL | 32 µg/mL (≈ 57.7 µM) | 16 µg/mL (≈ 28.9 µM) | > 64 µg/mL | > 64 µg/mL | > 64 µg/mL | 32 µg/mL (≈ 57.7 µM) | > 64 µg/mL | < 1 µg/mL | 8 µg/mL (≈ 14.4 µM) | 16 µg/mL (≈ 28.9 µM) |  |
| C[C@H]1[C@H](NC(=O)/C(=N\OC(C)(C)C(=O)O)c2csc(N)n2)C(=O)N1S(=O)(=O)O [AZTREONAM] | > 64 µg/mL | > 64 µg/mL | 32 µg/mL (≈ 73.5 µM) | > 64 µg/mL | > 64 µg/mL | > 64 µg/mL | > 64 µg/mL | > 64 µg/mL | > 64 µg/mL | > 64 µg/mL | > 64 µg/mL | > 64 µg/mL | > 64 µg/mL | > 64 µg/mL | 32 µg/mL (≈ 73.5 µM) | > 64 µg/mL | > 64 µg/mL | < 1 µg/mL | > 64 µg/mL | 64 µg/mL (≈ 147 µM) | MIC (Klebsiella pneumoniae [20]): > 64 µg/mL |
| C[C@@H](O)[C@H]1C(=O)N2C(C(=O)O)=C(S[C@@H]3CN[C@H](C(=O)N(C)C)C3)[C@H](C)[C@H]12 [MEROPENEM] | 4 µg/mL (≈ 10.4 µM) | 4 µg/mL (≈ 10.4 µM) | 4 µg/mL (≈ 10.4 µM) | 32 µg/mL (≈ 83.4 µM) | 2 µg/mL (≈ 5.22 µM) | 64 µg/mL (≈ 167 µM) | 64 µg/mL (≈ 167 µM) | 8 µg/mL (≈ 20.9 µM) | 64 µg/mL (≈ 167 µM) | 128 µg/mL (≈ 334 µM) | 4 µg/mL (≈ 10.4 µM) | 32 µg/mL (≈ 83.4 µM) | 64 µg/mL (≈ 167 µM) | 64 µg/mL (≈ 167 µM) | 4 µg/mL (≈ 10.4 µM) | 4 µg/mL (≈ 10.4 µM) | 64 µg/mL (≈ 167 µM) | 0.012 µg/mL (≈ 0.0313 µM) | 4 µg/mL (≈ 10.4 µM) | 4 µg/mL (≈ 10.4 µM) | MIC (Klebsiella pneumoniae [20]): 4 µg/mL (≈ 10.4 µM) |
| C[C@@H](O)[C@H]1C(=O)N2C(C(=O)O)=C(S[C@@H]3CN[C@H](C(=O)Nc4cccc(C(=O)O)c4)C3)[C@H](C)[C@H]12 | 8 µg/mL (≈ 16.8 µM) | 8 µg/mL (≈ 16.8 µM) | 8 µg/mL (≈ 16.8 µM) | 64 µg/mL (≈ 135 µM) | 4 µg/mL (≈ 8.41 µM) | 128 µg/mL (≈ 269 µM) | 128 µg/mL (≈ 269 µM) | 32 µg/mL (≈ 67.3 µM) | 64 µg/mL (≈ 135 µM) | 256 µg/mL (≈ 538 µM) | 4 µg/mL (≈ 8.41 µM) | 64 µg/mL (≈ 135 µM) | 128 µg/mL (≈ 269 µM) | 128 µg/mL (≈ 269 µM) | 4 µg/mL (≈ 8.41 µM) | 8 µg/mL (≈ 16.8 µM) | 64 µg/mL (≈ 135 µM) | 0.012 µg/mL (≈ 0.0252 µM) | 4 µg/mL (≈ 8.41 µM) | 2 µg/mL (≈ 4.21 µM) | MIC (Klebsiella pneumoniae [20]): 8 µg/mL (≈ 16.8 µM) |
| NCC[C@H](O)C(=O)N[C@@H]1C[C@H](N)[C@@H](O[C@H]2O[C@H](CN)[C@@H](O)[C@H](O)[C@H]2O)[C@H](O)[C@H]1O[C@H]1O[C@H](CO)[C@@H](O)[C@H](N)[C@H]1O [AMIKACIN] | 8 µg/mL (≈ 13.7 µM) | 32 µg/mL (≈ 54.6 µM) | 8 µg/mL (≈ 13.7 µM) | 4 µg/mL (≈ 6.83 µM) |  | < 2 µg/mL | 32 µg/mL (≈ 54.6 µM) | < 2 µg/mL | 4 µg/mL (≈ 6.83 µM) | 32 µg/mL (≈ 54.6 µM) | < 2 µg/mL | 16 µg/mL (≈ 27.3 µM) | 8 µg/mL (≈ 13.7 µM) | 8 µg/mL (≈ 13.7 µM) | 16 µg/mL (≈ 27.3 µM) | > 64 µg/mL | 4 µg/mL (≈ 6.83 µM) | < 2 µg/mL | 16 µg/mL (≈ 27.3 µM) | 16 µg/mL (≈ 27.3 µM) | MIC (Klebsiella pneumoniae [20]): < 2 µg/mL |
| C[C@H]1COc2c(N3CCN(C)CC3)c(F)cc3c(=O)c(C(=O)O)cn1c23.C[C@H]1COc2c(N3CCN(C)CC3)c(F)cc3c(=O)c(C(=O)O)cn1c23.O [LEVOFLOXACIN] | < 0.12 µg/mL | < 0.12 µg/mL | < 0.12 µg/mL | < 0.25 µg/mL | < 0.25 µg/mL |  | > 8 µg/mL | > 8 µg/mL | > 8 µg/mL | > 8 µg/mL | < 0.25 µg/mL | > 8 µg/mL | > 8 µg/mL | > 8 µg/mL | < 0.25 µg/mL | 0.25 µg/mL | > 8 µg/mL | 0.006 µg/mL | < 0.25 µg/mL | < 0.25 µg/mL | MIC (Klebsiella pneumoniae [20]): < 0.12 µg/mL |
| GENTAMICIN | < 1 µg/mL | 2 µg/mL | > 16 µg/mL | > 16 µg/mL | < 1 µg/mL | > 16 µg/mL | < 1 µg/mL | > 16 µg/mL |  |  | < 1 µg/mL | > 16 µg/mL | < 1 µg/mL | < 1 µg/mL | > 16 µg/mL | 2 µg/mL | < 1 µg/mL | < 1 µg/mL | < 1 µg/mL | < 1 µg/mL | MIC (Klebsiella pneumoniae [20]): < 1 µg/mL |
| CC(C)(O/N=C(\C(=O)N[C@@H]1C(=O)N2C(C(=O)[O-])=C(C[n+]3ccccc3)CS[C@H]12)c1csc(N)n1)C(=O)O [CEFTAZIDIME] | 16 µg/mL (≈ 29.3 µM) | 16 µg/mL (≈ 29.3 µM) | 16 µg/mL (≈ 29.3 µM) | > 64 µg/mL | > 64 µg/mL | 16 µg/mL (≈ 29.3 µM) | 16 µg/mL (≈ 29.3 µM) | 16 µg/mL (≈ 29.3 µM) | > 64 µg/mL | > 64 µg/mL | > 64 µg/mL | 16 µg/mL (≈ 29.3 µM) | > 64 µg/mL | > 64 µg/mL | > 64 µg/mL | 16 µg/mL (≈ 29.3 µM) | > 64 µg/mL | < 1 µg/mL | 16 µg/mL (≈ 29.3 µM) | 16 µg/mL (≈ 29.3 µM) | MIC (Klebsiella pneumoniae [20]): 16 µg/mL (≈ 29.3 µM) |
| C[C@@H](O)[C@H]1C(=O)N2C(C(=O)O)=C(SCCNC=N)C[C@H]12 [IMIPENEM ANHYDROUS] | 8 µg/mL (≈ 26.7 µM) | 8 µg/mL (≈ 26.7 µM) | 8 µg/mL (≈ 26.7 µM) | 32 µg/mL (≈ 107 µM) | 4 µg/mL (≈ 13.4 µM) | 32 µg/mL (≈ 107 µM) | 32 µg/mL (≈ 107 µM) | 0.75 µg/mL (≈ 2.51 µM) | 32 µg/mL (≈ 107 µM) | 128 µg/mL (≈ 428 µM) | 4 µg/mL (≈ 13.4 µM) | 32 µg/mL (≈ 107 µM) | 32 µg/mL (≈ 107 µM) | 32 µg/mL (≈ 107 µM) | 8 µg/mL (≈ 26.7 µM) | 8 µg/mL (≈ 26.7 µM) | 32 µg/mL (≈ 107 µM) | 0.094 µg/mL (≈ 0.314 µM) | 4 µg/mL (≈ 13.4 µM) | 4 µg/mL (≈ 13.4 µM) | MIC (Klebsiella pneumoniae [20]): 8 µg/mL (≈ 26.7 µM) |
